Data reported in ChEMBL document CHEMBL3616400, “Design, Synthesis, and Evaluation of Triazole Derivatives That Induce Nrf2 Dependent Gene Products and Inhibit the Keap1-Nrf2 Protein-Protein Interaction” (J Med Chem, 2015).

Legend:
[1] = target: T1, Nuclear factor erythroid 2-related factor 2 (Mus musculus) (UniProt Q60795); assay: Activation of Nrf2 in mouse Hepa1c1c7 cells assessed as induction of NQO1 production at 10 uM after 24 hrs by MTT colorimetric assay relative to control; assay type: cell-based
T1 sequence (whole entry): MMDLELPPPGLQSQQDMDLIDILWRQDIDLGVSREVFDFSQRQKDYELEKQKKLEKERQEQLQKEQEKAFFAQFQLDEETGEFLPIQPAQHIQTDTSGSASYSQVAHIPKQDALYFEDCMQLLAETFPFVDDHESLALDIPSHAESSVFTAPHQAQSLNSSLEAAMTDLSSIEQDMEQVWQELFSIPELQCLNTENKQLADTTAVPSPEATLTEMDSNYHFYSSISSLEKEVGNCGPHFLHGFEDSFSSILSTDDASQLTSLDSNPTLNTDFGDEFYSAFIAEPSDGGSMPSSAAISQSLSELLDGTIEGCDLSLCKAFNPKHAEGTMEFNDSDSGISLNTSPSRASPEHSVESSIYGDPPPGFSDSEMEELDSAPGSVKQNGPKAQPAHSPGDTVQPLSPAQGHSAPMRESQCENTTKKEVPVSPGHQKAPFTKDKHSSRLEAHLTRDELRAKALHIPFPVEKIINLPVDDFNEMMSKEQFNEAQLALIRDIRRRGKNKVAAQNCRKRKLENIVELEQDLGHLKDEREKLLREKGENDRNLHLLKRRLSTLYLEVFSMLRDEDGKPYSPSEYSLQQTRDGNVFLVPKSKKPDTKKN
Method in brief: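 Hepa1c1c7 mouse hepatoma cells treated at a fixed 10 µM for 24 h. NQO1 enzyme activity read by colorimetric induction assay and expressed as fold induction over control.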

[2] = target: Keap1/Nrf2 (Homo sapiens) (UniProt Q16236+Q14145); assay: Inhibition of kelch domain of Keap1 (unknown origin) interaction to high affinity ETGE motif from Nrf2 unknown origin) at 100 uM by fluorescence polarization assay; assay type: protein assay
Sequence of Keap1/Nrf2 (Homo sapiens) (Q14145 whole entry, looked up, the tested form may be a part): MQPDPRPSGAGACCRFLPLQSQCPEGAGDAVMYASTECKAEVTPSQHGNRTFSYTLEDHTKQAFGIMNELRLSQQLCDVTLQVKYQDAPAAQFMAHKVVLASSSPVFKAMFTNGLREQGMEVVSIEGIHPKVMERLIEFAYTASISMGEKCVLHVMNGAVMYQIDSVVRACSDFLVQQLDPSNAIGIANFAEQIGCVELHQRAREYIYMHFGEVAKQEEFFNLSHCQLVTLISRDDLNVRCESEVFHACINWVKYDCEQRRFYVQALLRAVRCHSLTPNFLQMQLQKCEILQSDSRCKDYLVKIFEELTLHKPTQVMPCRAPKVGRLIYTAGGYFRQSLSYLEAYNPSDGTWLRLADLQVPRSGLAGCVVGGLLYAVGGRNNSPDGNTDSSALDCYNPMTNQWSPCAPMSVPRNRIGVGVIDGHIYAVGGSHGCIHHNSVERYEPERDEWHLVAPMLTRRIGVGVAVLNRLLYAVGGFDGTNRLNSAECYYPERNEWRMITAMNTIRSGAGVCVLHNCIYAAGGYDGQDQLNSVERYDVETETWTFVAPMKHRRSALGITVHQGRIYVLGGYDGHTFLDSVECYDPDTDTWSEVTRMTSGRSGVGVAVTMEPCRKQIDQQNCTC
Sequence of Keap1/Nrf2 (Homo sapiens) (Q16236 whole entry, looked up, the tested form may be a part): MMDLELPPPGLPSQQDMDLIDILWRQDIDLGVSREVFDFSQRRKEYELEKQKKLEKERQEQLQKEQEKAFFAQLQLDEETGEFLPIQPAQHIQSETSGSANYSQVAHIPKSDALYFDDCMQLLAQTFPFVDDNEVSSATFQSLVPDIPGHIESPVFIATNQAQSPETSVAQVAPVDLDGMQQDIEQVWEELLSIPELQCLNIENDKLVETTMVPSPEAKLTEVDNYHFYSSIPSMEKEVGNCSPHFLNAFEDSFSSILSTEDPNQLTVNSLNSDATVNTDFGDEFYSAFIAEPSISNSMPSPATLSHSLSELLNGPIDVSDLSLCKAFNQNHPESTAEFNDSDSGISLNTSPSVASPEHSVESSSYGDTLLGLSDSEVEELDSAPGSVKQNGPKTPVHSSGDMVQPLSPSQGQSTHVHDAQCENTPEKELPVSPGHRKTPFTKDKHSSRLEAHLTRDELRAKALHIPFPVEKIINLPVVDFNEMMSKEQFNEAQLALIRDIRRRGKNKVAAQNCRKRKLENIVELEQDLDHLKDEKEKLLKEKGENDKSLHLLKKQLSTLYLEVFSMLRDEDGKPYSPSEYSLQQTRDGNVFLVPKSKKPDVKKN
Method in brief: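 Fluorescence polarization competition. Keap1 Kelch domain with fluorescein-labelled ETGE peptide FITC-β-DEETGEF-OH (β = β-alanine). Displacement measured with a fixed 100 µM inhibitor; percent inhibition reported.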

Keap1/Nrf2 = Keap1/Nrf2 (Homo sapiens, UniProt Q14145); assay: Inhibition of kelch domain of Keap1 (unknown origin) interaction to high affinity ETGE motif from Nrf2 by fluorescence polarization assay; assay type: protein assay
Sequence of Keap1/Nrf2 (Q16236 whole entry, the tested form may be a part): as the sequence (Q16236 whole entry, looked up, the tested form may be a part) above
Sequence of Keap1/Nrf2 (Q14145 whole entry, the tested form may be a part): as the sequence (Q14145 whole entry, looked up, the tested form may be a part) above
Method in brief: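 Competitive fluorescence polarization, dose-response format. Keap1 Kelch domain with fluorescein-labelled Nrf2 ETGE peptide FITC-β-DEETGEF-OH. EC50 derived from dose-response curves.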

[3] = target: T1, Nuclear factor erythroid 2-related factor 2 (Mus musculus); assay: Activation of Nrf2 in mouse Hepa1c1c7 cells assessed as concentration required to 2 fold induction of NQO1 production after 24 hrs by MTT colorimetric assay; assay type: cell-based
Method in brief: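 Hepa1c1c7 mouse hepatoma cells exposed to a concentration range for 24 h. NQO1 enzymatic activity measured by colorimetric induction assay. Value reported as CD, the concentration giving a two-fold increase in NQO1 activity.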

Row | Structure (SMILES) | fold change (FC) [1] | inhibition [2] | EC50 (Keap1/Nrf2) | CD [3]
1 | O=C(O)c1ccc(-n2cc(-c3cccc(-c4nnn[nH]4)c3)nn2)cc1 | 1 | 70% | – | –
2 | Cc1cccc(-n2cc(-c3cccc(C#N)c3)nn2)c1 | 1.69 | 49.7% | – | –
3 | CCOc1cccc(-n2cc(-c3cccc(-c4nnn[nH]4)c3)nn2)c1 | 1.31 | 39.6% | – | –
4 | NC(=O)c1ccc(-c2cn(-c3cccc(C(N)=O)c3)nn2)cc1 | 1.02 | 43.7% | – | –
5 | O=[N+]([O-])c1ccc(-c2cn(-c3cccc([N+](=O)[O-])c3)nn2)cc1 | 1.81 | 46.5% | – | –
6 | N#Cc1cccc(-c2cn(-c3cccc(C#N)c3)nn2)c1 | 1.92 | 58.8% | – | –
7 | NC(=O)c1cccc(-n2cc(-c3ccc(C(=O)O)cc3)nn2)c1 | 0.95 | 15.4% | – | –
8 | Cc1cccc(-n2cc(-c3cccc(-c4nnn[nH]4)c3)nn2)c1 | 0.88 | 30.4% | – | –
9 | O=[N+]([O-])c1ccc(-c2cn(-c3ccc([N+](=O)[O-])cc3)nn2)cc1 | 1 | 72.6% | – | –
10 | O=C(O)c1ccc(-c2cn(-c3cccc([N+](=O)[O-])c3)nn2)cc1 | 1.06 | 87.5% | – | –
11 | O=[N+]([O-])c1cccc(-n2cc(-c3cccc(-c4nnn[nH]4)c3)nn2)c1 | 1.75 | 71.1% | – | –
12 | N#Cc1cccc(-n2cc(-c3cccc([N+](=O)[O-])c3)nn2)c1 | 2.33 | 36.8% | – | –
13 | NC(=O)c1cccc(-n2cc(-c3cccc(C(=O)O)c3)nn2)c1 | 1.07 | 96.3% | – | –
14 | NC(=O)c1ccc(-c2cn(-c3ccc(C(=O)O)cc3)nn2)cc1 | 0.79 | – | – | –
15 | CCOc1cccc(-n2cc(-c3cccc(C#N)c3)nn2)c1 | 1.3 | 24.5% | – | –
16 | N#Cc1cccc(-c2cn(-c3cccc([N+](=O)[O-])c3)nn2)c1 | 2.1 | 59.4% | – | –
17 | NC(=O)c1ccc(-n2cc(-c3ccc([N+](=O)[O-])cc3)nn2)cc1 | 1.07 | 46.1% | – | –
18 | NC(=O)c1cccc(-c2cn(-c3cccc([N+](=O)[O-])c3)nn2)c1 | 2.06 | 32% | – | –
19 | NC(=O)c1cccc(-c2cn(-c3ccc([N+](=O)[O-])cc3)nn2)c1 | 1.05 | 48% | – | –
20 | O=C(O)c1cccc(-n2cc(-c3ccc([N+](=O)[O-])cc3)nn2)c1 | 0.66 | 61% | – | –
21 | N#Cc1cccc(-c2cn(-c3ccc(C(=O)O)cc3)nn2)c1 | 0.98 | 52.8% | – | –
22 | N#Cc1cccc(-c2cn(-c3cccc(Cl)c3)nn2)c1 | 2.39 | 19.9% | – | –
23 | NC(=O)c1ccc(-c2cn(-c3ccc(C(N)=O)cc3)nn2)cc1 | 0.98 | – | – | –
24 | NC(=O)c1ccc(-n2cc(-c3cccc(C(=O)O)c3)nn2)cc1 | 0.91 | 87.6% | – | –
25 | NC(=O)c1cccc(-c2cn(-c3cccc(C(=O)O)c3)nn2)c1 | 0.71 | 78.6% | – | –
26 | CN(C)c1cccc(-n2cc(-c3cccc([N+](=O)[O-])c3)nn2)c1 | 2.91 | 65.4% | 12.7 µM | 2 µM
27 | NC(=O)c1ccc(-c2cn(-c3ccc([N+](=O)[O-])cc3)nn2)cc1 | 1.02 | – | – | –
28 | O=[N+]([O-])c1cccc(-c2cn(-c3cccc(C(F)(F)F)c3)nn2)c1 | 2.54 | 66.9% | 22.6 µM | –

Row | Structure (SMILES) | fold change (FC) [1] | inhibition [2] | EC50 (Keap1/Nrf2) | CD [3]
29 | NC(=O)c1ccc(-c2cn(-c3cccc([N+](=O)[O-])c3)nn2)cc1 | 1.33 | 2.34% | – | –
30 | NC(=O)c1ccc(-c2cn(-c3cccc(C(=O)O)c3)nn2)cc1 | 0.79 | – | – | –
31 | O=C(O)c1cccc(-c2cn(-c3cccc(C(=O)O)c3)nn2)c1 | 0.86 | 82.3% | – | –
32 | N#Cc1cccc(-c2cn(-c3cccc(I)c3)nn2)c1 | 1.53 | 21.9% | – | –
33 | NC(=O)c1cccc(-c2cn(-c3ccc(C(=O)O)cc3)nn2)c1 | 0.81 | 70.7% | – | –
34 | O=C(O)c1ccc(-c2cn(-c3cccc(C(=O)O)c3)nn2)cc1 | 0.47 | 89.6% | – | –
35 | Ic1cccc(-n2cc(-c3cccc(-c4nnn[nH]4)c3)nn2)c1 | 1.03 | 51.5% | – | –
36 | NC(=O)c1cccc(-c2cn(-c3cccc(C(N)=O)c3)nn2)c1 | – | 65.3% | – | –
37 | O=C(O)c1ccc(-n2cc(-c3cccc([N+](=O)[O-])c3)nn2)cc1 | – | 39.4% | – | –
38 | O=C(O)c1ccc(-n2cc(-c3ccc([N+](=O)[O-])cc3)nn2)cc1 | 0.99 | 81.3% | – | –
39 | NC(=O)c1ccc(-n2cc(-c3ccc(C(=O)O)cc3)nn2)cc1 | 0.86 | 76.5% | – | –
40 | NC(=O)c1cccc(-n2cc(-c3cccc([N+](=O)[O-])c3)nn2)c1 | 2.09 | 65.3% | – | –
41 | O=C(O)c1ccc(-c2cn(-c3ccc([N+](=O)[O-])cc3)nn2)cc1 | 0.89 | 83.8% | – | –
42 | NC(=O)c1cccc(-n2cc(-c3ccc([N+](=O)[O-])cc3)nn2)c1 | 0.98 | 62.2% | – | –
43 | Cc1c(-c2cnccn2)ssc1=S | – | – | – | 10.2 µM
44 | NC(=O)c1ccc(-n2cc(-c3cccc([N+](=O)[O-])c3)nn2)cc1 | 2.08 | 64.5% | – | –
45 | O=[N+]([O-])c1cccc(-c2cn(-c3cccc(F)c3)nn2)c1 | 2.27 | 42.6% | – | –
46 | O=[N+]([O-])c1ccc(-n2cc(-c3cccc([N+](=O)[O-])c3)nn2)cc1 | 3.38 | 74.8% | – | –
47 | O=[N+]([O-])c1cccc(-c2cn(-c3ccc4c(c3)OCO4)nn2)c1 | 2.24 | 67.2% | 15 µM | –
48 | CSc1cccc(-n2cc(-c3cccc([N+](=O)[O-])c3)nn2)c1 | 2.95 | 77.7% | 38.5 µM | –
49 | O=C(O)c1cccc(-c2cn(-c3ccc([N+](=O)[O-])cc3)nn2)c1 | 1.14 | 82.3% | – | –
50 | O=[N+]([O-])c1cccc(-c2cn(-c3cccc([N+](=O)[O-])c3)nn2)c1 | 2.3 | 81% | 11.5 µM | –
51 | Clc1cccc(-n2cc(-c3cccc(-c4nnn[nH]4)c3)nn2)c1 | 1.24 | 40.7% | – | –
52 | c1cc(-c2cn(-c3cccc(-c4nnn[nH]4)c3)nn2)cc(-c2nnn[nH]2)c1 | 0.84 | 13.7% | – | –
53 | O=C(O)c1cccc(-c2cn(-c3cccc([N+](=O)[O-])c3)nn2)c1 | 0.85 | 63.8% | – | –
54 | O=C(O)c1ccc(-c2cn(-c3ccc(C(=O)O)cc3)nn2)cc1 | 0.9 | 77.3% | – | –
55 | CCOc1cccc(-n2cc(-c3cccc([N+](=O)[O-])c3)nn2)c1 | 2.48 | 69.3% | 11.3 µM | –
